The source of these data is ChEMBL document CHEMBL1833856, “Discovery and kinetic evaluation of 6-substituted 4-benzylthio-1,3,5-triazin-2(1H)-ones as inhibitors of cathepsin B” (Eur J Med Chem, 2011).

Assay [1] addresses T1, Cathepsin B (Homo sapiens, UniProt P07858). Description: Reversible inhibition of human recombinant cathepsin B assessed as formation of fluorescent degradation product AMC using Z-Arg-Arg-AMC as substrate by Michaelis-Menten method. In a few lines: (§1)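 Recombinant human catB (133 pM) preactivated 5 min at 37 °C in 100 mM phosphate pH 6.0, 0.1% PEG 8000, 5 mM DTT, 1.5 mM EDTA, 5% DMSO. Initial hydrolysis rates taken across Z-Arg-Arg-AMC (60, 180, 360 µM, as added) and inhibitor (0–70 µM, as added). AMC read ex 380/em 460 nm at 37 °C. Duplicates, two independent runs. β fitted for ES-complex binding.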

In assay [2] the target is T1, Cathepsin B. Description: Mixed-type inhibition of human recombinant cathepsin B assessed as formation of fluorescent degradation product AMC using Z-Arg-Arg-AMC as substrate by Michaelis-Menten method. The method in brief:
as §1

Assay [3] has as its target Procathepsin L (Homo sapiens) (UniProt P07711). Description: Inhibition of human recombinant cathepsin L expressed in Escherichia coli assessed as formation of fluorescent degradation product AMC using Z-Phe-Arg-AMC as substrate at 50 uM by fluorescence microplate assay.
For assay [4], the target named is T2, Pro-cathepsin H (Homo sapiens) (UniProt P09668).
T2 sequence (whole entry): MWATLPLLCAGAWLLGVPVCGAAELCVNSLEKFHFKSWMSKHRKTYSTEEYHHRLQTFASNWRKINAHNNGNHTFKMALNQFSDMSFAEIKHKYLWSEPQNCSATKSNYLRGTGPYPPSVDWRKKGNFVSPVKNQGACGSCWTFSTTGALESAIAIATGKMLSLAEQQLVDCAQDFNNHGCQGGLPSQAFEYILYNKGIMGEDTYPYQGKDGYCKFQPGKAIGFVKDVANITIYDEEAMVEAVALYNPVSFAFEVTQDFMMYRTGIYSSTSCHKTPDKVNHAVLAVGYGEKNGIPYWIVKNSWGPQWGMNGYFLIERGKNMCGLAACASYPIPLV
Description: Inhibition of native cathepsin H isolated from human liver assessed as formation of fluorescent degradation product AMC using Arg-AMC as substrate at 50 uM by fluorescence microplate assay.

Assay [5] addresses T1, Cathepsin B. Description: Inhibition of human recombinant cathepsin B assessed as factor by which the product formation changes when the inhibitor binds to the enzyme-substrate complex using Z-Arg-Arg-AMC as substrate by fluorescence microplate assay. The method in brief: as §1

Sequence of Procathepsin L (Homo sapiens) (P07711 114-333 limits assumed): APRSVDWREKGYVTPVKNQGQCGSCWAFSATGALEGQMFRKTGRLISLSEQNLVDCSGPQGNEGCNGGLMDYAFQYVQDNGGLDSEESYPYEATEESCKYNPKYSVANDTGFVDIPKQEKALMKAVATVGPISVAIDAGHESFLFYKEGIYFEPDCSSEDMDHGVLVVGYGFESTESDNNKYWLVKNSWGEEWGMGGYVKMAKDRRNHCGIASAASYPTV

Regarding `O=c1nc(SCc2ccccc2)nc(SCC2CCC2)[nH]1`, the Ki in assay [1] worked out at 34.1 µM; in assay [2], 10.1 µM. Moreover, the inhibition in assay [3] amounted to 37.4%; in assay [4] it was 1.57%. For the same compound, in assay [5], the fold change (FC) was 0.
With `O=c1nc(SCc2ccccc2)nc(SCC2CC2)[nH]1`, the inhibitory constant (Ki) was 211 µM in assay [1] and 28.3 µM in assay [2]. For the same compound, the inhibition amounted to 42% in assay [3] and 10% in assay [4]. Besides, in assay [5], the fold change (FC) came out at 0.
Turning to `CCCSc1nc(SCc2ccccc2)[nH]c(=O)n1`, the Ki in assay [1] is 259 µM; in assay [2], 49.4 µM.
As for `O=C(O)CSc1nc(SCc2ccccc2)nc(=O)[nH]1`, the inhibition constant (Ki) came out at 560 µM in assay [1] and 351 µM in assay [2]. For the same compound, the figures for the inhibition in assay [3] and in assay [4] were -2.36% and 6.89%, respectively. In assay [5], the fold change (FC) was found to be 0.
Turning to `CCCCSc1nc(SCc2ccccc2)nc(=O)[nH]1`, the figures for the Ki in assay [1] and in assay [2] were 70.6 µM and 14.8 µM, respectively. Further, the inhibition in assay [3] is 9.33%; in assay [4], -1.81%. Moreover, in assay [5], the fold change (FC) is 0.
With `CCSc1nc(SCc2ccccc2)nc(=O)[nH]1`, the Ki is 221 µM in assay [1] and 97.1 µM in assay [2]. In assay [4], the inhibition was -4.06%. The fold change (FC) in assay [5] turned out to be 0.
With `N#CCSc1nc(SCc2ccccc2)nc(=O)[nH]1`, the Ki was 208 µM in assay [1] and 51.6 µM in assay [2]. The inhibition was -5.28% in assay [3] and 4.94% in assay [4]. Also, the fold change (FC) in assay [5] amounted to 0.
Take `O=c1nc(SCc2ccccc2)nc(SCC2CCCC2)[nH]1`: the Ki was determined as 23 µM in assay [1] and 8.95 µM in assay [2]. In addition, the results for the inhibition in assay [3] and in assay [4] were 9.96% and 10.6%, respectively. Further, in assay [5], the fold change (FC) was found to be 0.
